Laboratory results: ChEMBL document CHEMBL4665738, “Identification of 4-anilino-6-aminoquinazoline derivatives as potential MERS-CoV inhibitors” (Bioorg Med Chem Lett, 2020)

How the values were obtained:
[1] = tested on: Middle East respiratory syndrome-related coronavirus; assay: Antiviral activity against Middle East respiratory syndrome coronavirus MERS-CoV/KOR/KNIH/002_05_2015 infected in African green monkey Vero cells assessed as reduction in virus induced cytopathic effect after 24 hrs by immunofluorescence assay; type: functional, organism-based; conditions: MERS-CoV/KOR/KNIH/002_05_2015, Vero
[2] = tested on: Vero; assay: Cytotoxicity against African green monkey Vero cells infected with Middle East respiratory syndrome coronavirus MERS-CoV/KOR/KNIH/002_05_2015 assessed as reduction in cell viability; type: cell-based; conditions: chlorocebus sabaeus
[3] = target: Voltage-gated inwardly rectifying potassium channel KCNH2 (Homo sapiens, UniProt Q12809); assay: Modulation of human ERG
Voltage-gated inwardly rectifying potassium channel KCNH2, sequence (Q12809 whole entry): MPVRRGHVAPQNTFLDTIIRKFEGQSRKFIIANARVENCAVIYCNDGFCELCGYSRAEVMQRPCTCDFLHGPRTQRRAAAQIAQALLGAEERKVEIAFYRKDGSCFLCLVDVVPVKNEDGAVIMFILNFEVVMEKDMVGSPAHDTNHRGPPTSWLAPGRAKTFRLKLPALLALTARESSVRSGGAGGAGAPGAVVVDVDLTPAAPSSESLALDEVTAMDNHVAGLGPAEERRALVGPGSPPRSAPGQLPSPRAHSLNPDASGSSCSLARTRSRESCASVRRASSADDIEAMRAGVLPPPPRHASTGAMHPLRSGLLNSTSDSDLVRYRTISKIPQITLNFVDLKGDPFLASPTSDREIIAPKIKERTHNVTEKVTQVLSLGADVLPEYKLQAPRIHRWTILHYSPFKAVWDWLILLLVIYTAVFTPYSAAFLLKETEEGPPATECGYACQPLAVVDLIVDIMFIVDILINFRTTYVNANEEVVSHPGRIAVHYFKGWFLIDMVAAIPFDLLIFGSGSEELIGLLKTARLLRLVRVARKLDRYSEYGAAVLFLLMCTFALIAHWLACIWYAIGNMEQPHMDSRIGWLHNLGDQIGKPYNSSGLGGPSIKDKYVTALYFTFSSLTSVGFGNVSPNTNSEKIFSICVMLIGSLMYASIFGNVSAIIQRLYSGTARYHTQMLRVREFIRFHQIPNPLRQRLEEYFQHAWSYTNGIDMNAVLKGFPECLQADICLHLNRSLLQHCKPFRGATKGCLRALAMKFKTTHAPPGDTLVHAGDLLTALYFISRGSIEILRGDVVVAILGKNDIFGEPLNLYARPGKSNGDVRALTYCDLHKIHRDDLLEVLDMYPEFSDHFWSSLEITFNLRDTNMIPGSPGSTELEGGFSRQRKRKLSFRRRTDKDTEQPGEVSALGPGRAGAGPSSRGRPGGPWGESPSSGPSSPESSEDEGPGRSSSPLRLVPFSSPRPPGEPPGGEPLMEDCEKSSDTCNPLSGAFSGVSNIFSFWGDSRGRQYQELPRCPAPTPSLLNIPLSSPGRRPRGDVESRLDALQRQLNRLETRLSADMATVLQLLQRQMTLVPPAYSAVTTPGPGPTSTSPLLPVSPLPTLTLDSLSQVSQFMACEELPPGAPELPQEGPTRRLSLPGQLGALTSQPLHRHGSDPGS

[4] = Metabolic stability in mouse microsomes assessed as parent compound remaining incubated for 30 mins; type: ADME, Microsome; conditions: read-out: Stabilty
Outline: (§1)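 Mouse or human liver microsomes were incubated with the compound for 30 min. The read-out is the percentage of original compound remaining.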

[5] = Metabolic stability in human microsomes assessed as parent compound remaining incubated for 30 mins; type: ADME, Microsome; conditions: read-out: Stabilty; outline: as §1
[6] = Cytotoxicity against African green monkey Vero cells; type: cell-based; conditions: chlorocebus sabaeus
Outline: (§2)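 Cytotoxicity values are given in µM, each against a named cell line: Vero (African green monkey kidney), HFL-1 (human embryonic lung), L929 (NCTC clone 929 mouse fibroblast), NIH 3T3 (mouse embryonic fibroblast) and CHO-K1 (Chinese hamster ovary).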

[7] = Cytotoxicity against human HFL-1 cells; type: cell-based, HFL1; outline: as §2
[8] = Cytotoxicity against mouse L929 cells; type: cell-based; outline: as §2
[9] = Cytotoxicity against mouse NIH/3T3 cells; type: cell-based, NIH3T3; outline: as §2
[10] = Cytotoxicity against CHO-K1 cells; type: cell-based, Cricetulus griseus; conditions: chinese hamster; outline: as §2
[11] = Half life in rat at 2 mg/kg, iv; type: ADME, organism-based; conditions: in vivo
Outline: (§3)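 Rats were dosed intravenously at 2 mg/kg or orally at 5 mg/kg. Each parameter is the mean of experiments in three rats.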

[12] = AUC in rat at 2 mg/kg, iv; type: ADME, organism-based; parameters: dose 2 mg/kg; conditions: in vivo
Outline: (§4)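 Rat pharmacokinetic study with separate intravenous (2 mg/kg) and oral (5 mg/kg) dosing arms; reported parameters are means from three rats per experiment.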

[13] = Clearance in rat at 2 mg/kg, iv; type: ADME, organism-based; conditions: in vivo; outline: as §3
[14] = Volume of distribution at steady state in rat at 2 mg/kg, iv; type: ADME, organism-based; conditions: in vivo, read-out: Vdss; outline: as §3
[15] = Cmax in rat at 5 mg/kg, po; type: ADME, organism-based; parameters: route oral, dose 5 mg/kg; conditions: in vivo; outline: as §3
[16] = Half life in rat at 5 mg/kg, po; type: ADME, organism-based; conditions: in vivo; outline: as §3
[17] = AUC in rat at 5 mg/kg, po; type: ADME, organism-based; parameters: dose 5 mg/kg; conditions: in vivo; outline: as §4
[18] = Oral bioavailability in rat at 5 mg/kg; type: ADME, organism-based; conditions: in vivo; outline: as §3
[19] = in vivo; conditions: rat, po, 5 mg/kg

Compound | IC50 [1] [µM] | CC50 [2] [µM] | also measured
Fc1ccc(Nc2ncnc3ccc(NC4CCCCC4)cc23)cc1Cl | 15 | > 25 | 
Fc1ccc(Nc2ncnc3ccc(NCc4cccc(C(F)(F)F)c4)cc23)cc1Cl | 2.3 | 9.2 | 
O=[N+]([O-])c1ccc(CNc2ccc3ncnc(Nc4ccc(C(F)(F)F)cc4)c3c2)cc1 | 3.3 | > 25 | 
O=[N+]([O-])c1ccc(CNc2ccc3ncnc(Nc4ccc(F)c(Cl)c4)c3c2)cc1 | 2.7 | > 25 | 
N#Cc1cccc(CNc2ccc3ncnc(Nc4ccc(C(F)(F)F)cc4)c3c2)c1 | 3.6 | > 25 | 
COc1cc2ncnc(Nc3ccc(F)c(Cl)c3)c2cc1NCc1cccc(C#N)c1 | 5.8 | 13.2 | 
N#Cc1cccc(CNc2cc3c(Nc4ccc(F)c(Cl)c4)ncnc3cc2O)c1 | > 25 | > 25 | 
COc1cccc(CNc2ccc3ncnc(Nc4ccc(F)cc4)c3c2)c1 | 22.7 | > 25 | 
O=[N+]([O-])c1ccccc1CNc1ccc2ncnc(Nc3ccc(F)c(Cl)c3)c2c1 | 3.3 | > 25 | 
COc1ccccc1CNc1ccc2ncnc(Nc3ccc(F)c(Cl)c3)c2c1 | 3.8 | > 25 | 
N#Cc1ccccc1CNc1ccc2ncnc(Nc3ccc(F)c(Cl)c3)c2c1 | > 25 | > 25 | 
N#Cc1ccc(CNc2ccc3ncnc(Nc4ccc(F)c(Cl)c4)c3c2)cc1 | 4.8 | > 25 | 
CC(=O)Nc1ccc2ncnc(Nc3ccc(F)c(Cl)c3)c2c1 | > 25 |  | 
N#Cc1cccc(C(=O)Nc2ccc3ncnc(Nc4ccc(F)c(Cl)c4)c3c2)c1 | > 25 |  | 
N#Cc1cccc(CNc2ccc3ncnc(Nc4ccc(F)c(Cl)c4)c3c2)c1 | 0.157 |  | Activity [3]: > 50 µM; remaining at 0.5 h [4]: 60.7%; remaining at 0.5 h [5]: 56.4%; CC50 [6]: > 100 µM; CC50 [7]: > 100 µM; CC50 [8]: > 100 µM; CC50 [9]: > 100 µM; CC50 [10]: > 100 µM; half-life [11]: 5.9 h; AUC [12]: 1110 ng·h/mL; clearance [13]: 28.8 mL/min/kg; Vd [14]: 6.3 L/kg; Cmax [15]: 0.2 µg/h; half-life [16]: 5.5 h; AUC [17]: 570 ng·h/mL; bioavailability [18]: 21%; Tmax [19]: 2 h
COc1cccc(CNc2ccc3ncnc(Nc4ccc(F)c(Cl)c4)c3c2)c1 | 5.6 | > 25 | 

Compound | IC50 [1] [µM] | CC50 [2] [µM] | also measured
COc1cccc(CNc2ccc3ncnc(Nc4cccc(C(C)=O)c4)c3c2)c1 | > 25 |  | 
COc1cccc(CNc2ccc3ncnc(Nc4ccc(C(F)(F)F)cc4)c3c2)c1 | 1.8 | > 25 | 
NC(=O)c1cccc(CNc2ccc3ncnc(Nc4ccc(F)c(Cl)c4)c3c2)c1 | > 25 |  | 
N#Cc1ccccc1CNc1ccc2ncnc(Nc3ccc(C(F)(F)F)cc3)c2c1 | > 25 | > 25 | 
O=[N+]([O-])c1cccc(CNc2ccc3ncnc(Nc4ccc(C(F)(F)F)cc4)c3c2)c1 | 3.7 | > 25 | 
N#Cc1cccc(/C=C/C(=O)Nc2ccc3ncnc(Nc4ccc(F)c(Cl)c4)c3c2)c1 | > 25 |  | 
Fc1ccc(CNc2ccc3ncnc(Nc4ccc(F)c(Cl)c4)c3c2)cc1 | 4.6 | 14.4 | 
COc1cccc(CNc2ccc3ncnc(Nc4ccc(Br)cc4)c3c2)c1 | 7.4 | > 25 | 
CCCCN(CCCC)c1ccc2ncnc(Nc3ccc(F)c(Cl)c3)c2c1 | > 25 |  | 
Fc1ccc(CNc2ccc3ncnc(Nc4ccc(F)c(Cl)c4)c3c2)cc1F | 4.6 | 23 | 
Oc1ccccc1CNc1ccc2ncnc(Nc3ccc(F)c(Cl)c3)c2c1 | 3.6 |  | 
COc1cccc(CNc2ccc3ncnc(Nc4ccc(C#N)cc4)c3c2)c1 | > 25 | > 25 | 
N#Cc1ccc(CNc2ccc3ncnc(Nc4ccc(C(F)(F)F)cc4)c3c2)cc1 | 4.1 | > 25 | 
COc1cccc(CNc2ccc3ncnc(Nc4cccc(Cl)c4)c3c2)c1 | > 25 | 23 | 
O=[N+]([O-])c1cccc(CNc2ccc3ncnc(Nc4ccc(F)c(Cl)c4)c3c2)c1 | 6.1 | > 25 | 
